Paper PMC12443483 (Journal of the American Chemical Society, 2025)
Where “and” joins values, the source holds several entries; their conditions need not be identical. Identical values can stand only once.

Columns and labels:
[1] = Photophysical characterization by absorption and fluorescence spectroscopy; assay type: physicochemical; settings: for Absorbance λabs (maximum absorption wavelength) / Emission λem (maximum emission wavelength) / ε (molar absorption coefficient at maximum absorption wavelength): 25 μM probe in CH3CN/PBS pH 7.4; for Stokes Shift: difference between λabs and λem, CH3CN/PBS pH 7.4
Method in brief: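 Probe at 25 μM final in CH3CN/PBS (50:50 v/v), pH 7.4. Absorption and emission spectra were recorded, with excitation at each probe's absorption maximum. ε was taken at the absorption maximum, and Stokes shift as the absorption–emission maximum difference. Quantum yield (error limit ±5) was measured in this mixture and also in CH3CN.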

[2] = Viscosity sensitivity: fluorescence in ethylene glycol/glycerol mixtures; assay type: physicochemical; settings: EG/G mixtures 16 to 851 cP; for Viscosity sensitivity χ2: second-order polynomial regression, 25 μM probe
Method in brief: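 Fluorescence was measured in ethylene glycol/glycerol mixtures spanning 16–851 cP; the two solvents were chosen for closely matched dielectric constants, to minimise polarity effects. χ2 was derived from second-order polynomial regression of intensity against viscosity.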

[3] = Polarity sensitivity: emission across solvents with varying dielectric constants; assay type: physicochemical; settings: for Polarity sensitivity: λem versus solvent dielectric constant; for Emission wavelength range (solvatochromism): depending on solvent polarity
[4] = Temperature dependence of fluorescence in methanol/glycerol mixtures; assay type: physicochemical
Method in brief: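 Fluorescence of 25 μM probe was measured in methanol/glycerol mixtures of varying viscosity at 25 and 42 °C. Fluorescence fold change was plotted against viscosity.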

αS fibrils [5] = biological target: T1, αS fibrils (Homo sapiens, UniProt P37840); experiment: Binding affinity; settings: for Kd: read-out: Dissociation constant (Kd), probe 10 nM–10 μM with 100 μM αS fibrils
αS/Tau0N4R condensates = experiment: CLSM staining of αS/tau condensates relative to αS fibrils; settings: 80 μM αS / 40 μM tau, LLPS buffer
tau fibrils = experiment: Amyloid selectivity: turn-on with αS fibrils relative to tau fibrils; assay type: binding; settings: 1 μM probe
αS/pLK condensates = experiment: CLSM staining of αS/pLK LLPS condensates relative to αS fibrils; settings: αS 100 μM / pLK 0.25 mg/mL, LLPS buffer
Method in brief: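 Condensates of αS (100 μM) and poly-L-lysine (0.25 mg/mL), doped with 5% Acd-labelled αS (position 94) and 5% FITC-poly-L-lysine, stained and imaged by confocal microscopy. Channels: Acd 430–480 nm (Ex 405 nm); FITC 500–540 nm; probe Ex 561 nm, Em 570–620 or 630–680 nm. Probe intensity in condensates was divided by that with αS fibrils. Buffer: HEPES/NaCl/TCEP pH 7.4 with 15% PEG-8000, room temperature. SD of >3 measurements.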

PDD-derived AFs = PDD-derived AFs (Homo sapiens, UniProt P37840); experiment: Fluorescence with amplified fibrils; assay type: binding; settings: 1 μM probe, 1 μM AFs, average of three PDD patients
Method in brief: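 Probe (1 μM) was mixed with amplified fibrils (1 μM) or brain lysates from three PDD patients, and the averages are shown. Ex/Em was set per probe: 463/580 or 484/620 nm, with ThT reference at 450/482 nm. Fold change is after subtracting free probe fluorescence in PBS. Error bars are SD of 3 measurements.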

αS fibrils [6] = biological target: T1, αS fibrils; experiment: Competition binding studies with ThT, Ex6 and BF2846 on αS fibrils; settings: for Competition with ThT: some ThT emission remained at saturating concentrations
αS monomer = αS monomer (Homo sapiens, UniProt P37840); experiment: Fluorescence with TMAO-induced αS misfolding/oligomers; assay type: biochemical
Method in brief: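 Monomeric αS (50 μM) was exposed to trimethylamine N-oxide at 2, 4 or 6 M to induce misfolding or oligomers, then probe fluorescence was read. Fold change is relative to free probe in Tris buffer containing the same TMAO concentration.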

αS = αS (Homo sapiens, UniProt P37840); experiment: Monitoring αS aggregation over prolonged agitation; assay type: biochemical; settings: PBS buffer, 37 °C; for Detection of early αS aggregation species (misfolding, oligomers/protofibrils): 0–40 hours
αS fibrils [7] = biological target: T1, αS fibrils; experiment: Concentration-dependent binding λem and local dielectric constant on αS fibrils; settings: for Dielectric constant of local environment of probe bound to αS fibrils: calculated from fits of λem in solvents, 581 nm for 3c, 617 nm for 4a
Aβ1–42 fibrils = experiment: Amyloid selectivity: turn-on with αS fibrils relative to Aβ1–42 fibrils; assay type: binding; settings: 1 μM probe
αS fibrils [8] = biological target: T1, αS fibrils; experiment: Turn-on fluorescence upon binding to αS fibrils; settings: for Brightness increase upon binding to αS fibrils / Emission wavelength upon binding to αS fibrils: 10 μM probe, 50 μM αS fibrils; for Fluorescence lifetime (τ) upon binding to αS fibrils: bound to αS fibrils
Method in brief: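 Emission spectra of 10 μM probe were recorded with 50 μM αS monomer or fibrils. Samples were also photographed under a 365 nm hand-held UV lamp.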

Tau0N4R condensates [9] = experiment: CLSM staining of Tau0N4R condensates with and without αS; settings: 40 μM Tau0N4R with or without 80 μM αS
Method in brief: (§1)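 Confocal imaging of 40 μM Tau0N4R condensates, with or without 80 μM αS, doped with 5% AF488-labelled Tau0N4R. Buffer: 20 mM HEPES, 150 mM NaCl, 1 mM TCEP, pH 7.4, 15% PEG-8000, room temperature. Probe read at Ex 561 nm, Em 630–680 nm; AF488-tau at Ex 488 nm, Em 500–540 nm. Error bars are SD of >3 measurements.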

Tau0N4R condensates [10] = biological target: Tau0N4R condensates (Homo sapiens, UniProt P10636); experiment: as above; settings: 40 μM Tau0N4R without αS, 630–680 nm channel
Method in brief: as §1

[11] = 2 M TMAO, 50 μM αS monomer, 10 μM probe
[12] = 4 M TMAO, 50 μM αS monomer, 10 μM probe
[13] = 6 M TMAO, 50 μM αS monomer, 10 μM probe

Tau0N4R condensates (Homo sapiens, UniProt P10636), sequence (P10636 2-383 isoform P10636-6): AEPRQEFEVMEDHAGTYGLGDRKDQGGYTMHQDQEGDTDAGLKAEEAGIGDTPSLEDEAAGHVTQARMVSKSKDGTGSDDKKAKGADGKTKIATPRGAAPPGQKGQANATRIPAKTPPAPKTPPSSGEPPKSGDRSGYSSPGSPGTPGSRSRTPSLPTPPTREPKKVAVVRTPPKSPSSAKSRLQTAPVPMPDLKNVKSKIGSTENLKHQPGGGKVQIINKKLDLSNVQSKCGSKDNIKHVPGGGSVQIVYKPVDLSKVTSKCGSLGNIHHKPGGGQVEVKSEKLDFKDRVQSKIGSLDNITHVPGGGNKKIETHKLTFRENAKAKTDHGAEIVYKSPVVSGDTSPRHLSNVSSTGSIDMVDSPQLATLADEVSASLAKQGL

Cc1c(C)n2c(/C=C/c3ccc(N)cc3)c(C)c(=O)n2c1=O [3a]
Absorbance λabs (maximum absorption wavelength) [1]: 385 nm | Emission λem (maximum emission wavelength) [1]: 583 nm | ε (molar absorption coefficient at maximum absorption wavelength) [1]: 30800 M⁻¹ cm⁻¹ | Fluorescence QY ([1]; CH3CN/PBS pH 7.4, 25 μM): 0.7% | Stokes Shift [1]: 198 nm | Fluorescence QY ([1]; in CH3CN): 1.5% | Fluorescence intensity change with viscosity [2]: 5.4 fold | Viscosity sensitivity χ2 [2]: 1.0 ×10^−3 | Polarity sensitivity [3]: 26.7 | Fluorescence change between 25 °C and 42 °C [4]: 2.14 fold

CNc1ccc(/C=C/c2c(C)c(=O)n3c(=O)c(C)c(C)n23)cc1 [3b]
Absorbance λabs (maximum absorption wavelength) [1]: 399 nm | Emission λem (maximum emission wavelength) [1]: 591 nm | ε (molar absorption coefficient at maximum absorption wavelength) [1]: 26400 M⁻¹ cm⁻¹ | Fluorescence QY ([1]; CH3CN/PBS pH 7.4, 25 μM): 0.5% | Stokes Shift [1]: 192 nm | Fluorescence QY ([1]; in CH3CN): 2.0% | Fluorescence intensity change with viscosity [2]: 4.68 fold | Viscosity sensitivity χ2 [2]: 0.7 ×10^−3 | Emission wavelength range (solvatochromism) [3]: 486–640 nm | Polarity sensitivity [3]: 30.7

Cc1c(C)n2c(/C=C/c3ccc(N(C)C)cc3)c(C)c(=O)n2c1=O [3c]
Kd (αS fibrils [5]): 1450 ± 430 nM | Absorbance λabs (maximum absorption wavelength) [1]: 418 nm | Emission λem (maximum emission wavelength) [1]: 604 nm | ε (molar absorption coefficient at maximum absorption wavelength) [1]: 30400 M⁻¹ cm⁻¹ | Fluorescence QY ([1]; CH3CN/PBS pH 7.4, 25 μM): 0.5% | Stokes Shift [1]: 186 nm | Fluorescence QY ([1]; in CH3CN): 7.3 ± 0.3% and 7.3% | Staining: probe intensity ratio αS/Tau condensates to αS fibrils (αS/Tau0N4R condensates): 0.37 fold | Turn-on for αS fibrils relative to tau fibrils (tau fibrils): 2.8 fold | Staining efficiency: probe intensity ratio αS/pLK condensates to αS fibrils (αS/pLK condensates): 0.68 fold | Fluorescence with PDD-derived AFs compared to unamplified lysate (PDD-derived AFs): 2.4 fold | Fluorescence intensity change with viscosity [2]: 3.82 fold | Viscosity sensitivity χ2 [2]: 0.6 ×10^−3 | Displacement of probe fluorescence by BF2846 (Site B binder) (αS fibrils [6]): partially displaced | Displacement of probe fluorescence by Ex6 (Site A binder) (αS fibrils [6]): not displaced | Competition with ThT (αS fibrils [6]): competed with the promiscuous binder ThT | Polarity sensitivity [3]: 32.1 | λem with αS/TMAO (αS monomer; 4 M TMAO): 566 nm | λem with αS/TMAO (αS monomer; 6 M TMAO): 560 nm | Detection of early αS aggregation species (misfolding, oligomers/protofibrils) (αS): unable to detect changes within 20 h | λem as probe concentration increased (αS fibrils [7]; bound to αS fibrils): 575 to 581 nm | λem shift as concentration increased (αS fibrils [7]; bound to αS fibrils): 6 nm | Dielectric constant of local environment of probe bound to αS fibrils (αS fibrils [7]): 35.9 | Turn-on for αS fibrils relative to Aβ1–42 fibrils (Aβ1–42 fibrils): 5.2 fold | Fluorescence change between 25 °C and 42 °C [4]: 2.48 fold | Brightness increase upon binding to αS fibrils (αS fibrils [8]): 476 fold | Emission wavelength upon binding to αS fibrils (αS fibrils [8]): 580 nm | Fluorescence lifetime (τ) upon binding to αS fibrils (αS fibrils [8]): 2.27 ns

Cc1c(C)n2c(/C=C/C=C/c3ccc(N(C)C)cc3)c(C)c(=O)n2c1=O [4a]
Affinity relative to 3c (αS fibrils [5]; Kd ratio 3c/4a): 3.5 times | Kd (αS fibrils [5]): 420 ± 250 nM | Absorbance λabs (maximum absorption wavelength) [1]: 436 nm | Emission λem (maximum emission wavelength) [1]: 640 nm | ε (molar absorption coefficient at maximum absorption wavelength) [1]: 36700 M⁻¹ cm⁻¹ | Fluorescence QY ([1]; CH3CN/PBS pH 7.4, 25 μM): 0.6% | Stokes Shift [1]: 204 nm | Fluorescence QY ([1]; in CH3CN): 13.5% | Staining: probe intensity ratio αS/Tau condensates to αS fibrils (αS/Tau0N4R condensates): 1.12 fold | Turn-on for αS fibrils relative to tau fibrils (tau fibrils): 11 fold | Staining efficiency: probe intensity ratio αS/pLK condensates to αS fibrils (αS/pLK condensates): 1.11 fold | Fluorescence with PDD-derived AFs compared to unamplified lysate (PDD-derived AFs): 2.6 fold | Fluorescence in αS-containing tau condensates compared to tau-only condensates (Tau0N4R condensates [9]): 3.8 fold | Staining of tau-only condensates (Tau0N4R condensates [10]): minimal staining | Fluorescence intensity change with viscosity [2]: around 3 fold | Displacement of probe fluorescence by BF2846 (Site B binder) (αS fibrils [6]): not affected | Displacement of probe fluorescence by Ex6 (Site A binder) (αS fibrils [6]): not affected | Competition with ThT (αS fibrils [6]): competed with the promiscuous binder ThT | λem shift ([3]; across solvents with dielectric constants from 2.38 to 8.93): 64 nm | Emission wavelength range (solvatochromism) [3]: 486–640 nm | Polarity sensitivity [3]: ~ 31.5 | λem with αS/TMAO (αS monomer; 2 M TMAO): 604 nm | Sensitivity (turn-on) relative to 3c (αS monomer; [11]): 2.2 fold | Sensitivity (turn-on) relative to ThT (αS monomer; [11]): 3.1 fold | λem with αS/TMAO (αS monomer; 4 M TMAO): 606 nm | Sensitivity (turn-on) relative to 3c (αS monomer; [12]): 2.9 fold | Sensitivity (turn-on) relative to ThT (αS monomer; [12]): 5.2 fold | λem with αS/TMAO (αS monomer; 6 M TMAO): 601 nm | Turn-on relative to 2a (so in the source) (αS monomer; [13]): 1.2 fold | Turn-on relative to ThT (αS monomer; [13]): 1.5 fold | Increase in fluorescence intensity within 20 hours of αS aggregation (αS; agitation): 15 fold | λem as probe concentration increased (αS fibrils [7]; bound to αS fibrils): 617 to 618 nm | Dielectric constant of local environment of probe bound to αS fibrils (αS fibrils [7]): 27.6 | Turn-on for αS fibrils relative to Aβ1–42 fibrils (Aβ1–42 fibrils): 15 fold | Brightness increase upon binding to αS fibrils (αS fibrils [8]): 383 fold | Emission wavelength upon binding to αS fibrils (αS fibrils [8]): 620 nm | Fluorescence lifetime (τ) upon binding to αS fibrils (αS fibrils [8]): 1.27 ns

Cc1ccc2c(c1)sc(-c1ccc(N(C)C)cc1)[n+]2C [ThT, Thioflavin-T, reference compound]
Staining: probe intensity ratio αS/Tau condensates to αS fibrils (αS/Tau0N4R condensates): 0.34 fold | Staining efficiency: probe intensity ratio αS/pLK condensates to αS fibrils (αS/pLK condensates): 0.15 fold | Fluorescence with PDD-derived AFs compared to unamplified lysate (PDD-derived AFs): failed to distinguish AFs from lysate | Detection of early αS aggregation species (misfolding, oligomers/protofibrils) (αS): only tracking mature fibrils
